Test system: E. coli BW25113 ΔtolC growth inhibition, OD615
Assay: growth inhibitors of E. coli tolC mutant, dose response, strain BW25113 ΔtolC::kan (AID 617)
How it was run: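 Test system: E. coli BW25113 ΔtolC::kan bacteria / Buffer or medium: kanamycin-containing LB broth, 50 µg/mL / Compound: serial dilution series of compound / Incubation: bacterial growth with compound for 20 h, 37 °C / Measured by: OD615 / Read-out basis: growth-inhibition IC50 from four-parameter logistic curve, bounds set to 0% and 100%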

SMILES | IC50 [µM]
CCCn1c(CN(Cc2ccccc2)Cc2ccccc2)nc2c1c(=O)n(C)c(=O)n2C | 7.19
CN(C)c1ccc(-c2nn3c(-c4ccncc4)nnc3s2)cc1 | 13.6
O=S(=O)(Nc1nc2ccccc2nc1N1CCN(c2ccccn2)CC1)c1ccc(Cl)cc1 | 3.16
c1ccc(CCc2ccccc2-c2nc(-c3cccnc3)no2)cc1 | 11.9
Cc1ccc(Cn2c(SCC(C)C)nc3c2c(=O)n(C)c(=O)n3C)cc1 | 89.6
COc1ccc(S(=O)(=O)C(C#N)c2nc3ccccc3nc2N2CCCC(C)C2)cc1 (configuration not stated) | 6.97
COc1cc(NS(=O)(=O)c2ccc(Br)cc2)c(OC)cc1NC(=O)c1ccco1 | 25.3
Cc1cccc(-n2ncc3c(N4CC(C)CC(C)C4)ncnc32)c1 (configuration not stated) | 12.2
N#Cc1nc(Cc2ccccc2)oc1NCCc1ccccc1 | 8.5
C=C(C)COc1ccc(-c2[nH]ncc2Oc2cccc(OC)c2)c(O)c1 | 6
Cc1cc(N2CCC(C(=O)Nc3ccc(F)cc3)CC2)nc(-c2ccccc2)n1 | 22.5
CNc1nc(Nc2ccc(C(C)=O)cc2)nc(OC(C(F)(F)F)C(F)(F)F)n1 | 20.1
O=C(Nc1nnc(-c2cccs2)o1)c1cccc(Oc2ccccc2)c1 | 0.17
CCCc1nc2ccccc2c(=O)n1NC(=O)c1c(O)c2ccccc2[nH]c1=O | 5.73
Clc1ccc(COC(Cn2ccnc2)c2ccc(Cl)cc2Cl)c(Cl)c1 (configuration not stated) | 3.22
O=C(N1CCN(c2ccccc2F)CC1)C12CC3CC(CC(C3)C1)C2 | 18.6
CCOc1ccc(Nc2cc(C)nc(-n3nc(C)cc3C)n2)cc1 | 4.19
Cn1c(NC(=O)c2ccccc2NC(=O)C(C)(C)C)nc2ccccc21 | 9.13
Cc1ccc(C)n1-n1c(C)nc2sc3c(c2c1=O)CCCCC3 | 69.2

SMILES | IC50 [µM]
Cc1nn(-c2ccc(F)cc2)c2sc(C(=O)N3CCCCCC3)cc12 | 20.2
CN(Cc1ccccc1)c1nc2c(c(=O)n(C)c(=O)n2C)n1CCCc1ccccc1 | 7.51
Oc1ccc2c(c1)oc1cc(O)ccc12 | 16.6
COc1ccc(Cl)cc1N1CCN(CCNC(=O)Nc2ccccc2C)CC1 | 43.7
CC1=C(C#N)c2nc(N)c(C#N)c(C)c2/C1=C\c1ccccc1 | 3.05
O=C(Nc1cccc(-c2nnc(-c3ccccc3)o2)c1)c1ccc(Br)o1 | 5.69
COc1cc2cc(C(c3nnnn3C3CCCCC3)N(C)C3CCCCC3)c(=O)[nH]c2cc1OC (configuration not stated) | 9.71
Cc1ccc(-c2noc(CSc3nnnn3C3CCCCC3)n2)cc1 | 12.9
Clc1ccc(OCc2nn3c(C4CCCCC4)nnc3s2)cc1 | 9.82
Cc1ccc(NC(=O)CSC2=C(C#N)C(c3ccco3)C3=C(CC(C)(C)CC3=O)N2)cc1 (configuration not stated) | 8.92
Cc1cccc(-n2ncc3c(NCc4ccc5c(c4)OCO5)ncnc32)c1 | 8.94
COc1ccc(CN(Cc2cc3cc4c(cc3[nH]c2=O)OCO4)C(=O)NC2CCCCC2)cc1 | 20.2
O=C(CSc1nc2ccccc2[nH]1)Nc1cc(C(F)(F)F)ccc1N1CCOCC1 | 5.96
CCOC(=O)C1CN(c2cc3c(cc2F)c(=O)c(C(=O)O)cn3CC)OC1C(=O)OCC (configuration not stated) | 0.81
C=C(C)COc1ccc(-c2[nH]ncc2Oc2ccccc2OCC)c(O)c1 | 6.14
CCn1c(C(=O)N2CCC(Cc3ccccc3)CC2)cc2sccc21 | 10.2
CCCCCOC(=O)c1ccc(NC(=O)c2ccco2)cc1 | 6.52
CC1(C)Cc2c(c(N3CCCC3)nc3sc4c(N5CCN(CCO)CC5)ncnc4c23)CO1 | 18.1
CCCC1=C(C(=O)OCC)C(c2cc(Cl)cc(OC)c2OCC(=O)OCC)NC(=O)N1 (configuration not stated) | 24.5

SMILES | IC50 [µM]
Cc1nc(N2CCN(Cc3ccccc3)CC2)nc2c1C(=O)CC(c1ccco1)C2 (configuration not stated) | 10.6
CC(C)c1nc(N2CCOCC2)c(C#N)c2c1CCCC2 | 18
Clc1ccc(OCCn2ccnc2)c2ccccc12 | 5.58
COC(=O)CNS(=O)(=O)c1ccc(Cc2ccc(S(=O)(=O)NCC(=O)OC)cc2)cc1 | 1.29
CC(C)CCOC(=O)c1c(N)n(CC2CCCO2)c2nc3ccccc3nc12 (configuration not stated) | 18.3
OCCN(CCO)c1nc(N2CCCCC2)c2nc(N(CCO)CCO)nc(N3CCCCC3)c2n1 | 1.38
Cc1ccccc1-c1nnc(SCc2ccccc2F)o1 | 25.8
Cc1c(CCC(=O)O)c(=O)oc2cc3occ(-c4ccc(F)cc4)c3cc12 | 5.48
COc1ccc(-c2cc(C(=O)N3CCc4ccccc4C3)no2)cc1OC | 16.6
N#Cc1nc(Cc2ccccc2)oc1NCc1ccccc1Cl | 4.79
O=C(Nc1ccc2c(c1)CCC2)C1COc2ccccc2O1 (configuration not stated) | 12.2
CC1CCc2cc(F)ccc2N1C(=O)c1cc2nc(-c3ccco3)cc(C(F)(F)F)n2n1 (configuration not stated) | 11.2
COc1ccc(C(=O)Nn2cnc3scc(-c4cccs4)c3c2=O)c(O)c1 | 3.24
CC1CCCc2sc3nc(NCc4ccco4)n4ncnc4c3c21 (configuration not stated) | 11.6
CCc1cc2c3c(c(=O)oc2cc1O)CCCC3 | 33
CCOC(=O)c1ccc(Oc2nc(NC(C)(C)C)nc(N(C)C)n2)cc1 | 14.9
CC1=C(C(=O)OC2CCCC2)C(c2ccc(C)o2)C2=C(CC(c3cccs3)CC2=O)N1 (configuration not stated) | 11.2
Cc1cc(Cl)cc(C)c1OCCCCn1ccnc1 | 15
CCCc1nc(SCC(=O)N2CCC(Cc3ccccc3)CC2)c2c(=O)n(C)c(=O)n(C)c2n1 | 11.2
